In the library only some 1.9% were active in any assay of this set; here they are far more common.
UHRF1 binding: blocks human UHRF1 binding to methylated DNA; UHRF1 binding to methylated oligo, TR-FRET; inhibition, % at 4.4 µM; 370,000 compounds, 0.75% hits; in the data active = inhibition above about 21%;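 note: UHRF1 SRA domain binding a hemimethylated CpG hairpin DNA probe; 0% = median of test compound wells and 100% = reference inhibitor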
MBD2 DNA inh: MBD2-methylated oligo binding inhibition | inhibition, % at 4.4 µM | TR-FRET, MBD2 binding to methylated oligonucleotide | 370,000 compounds, 0.31% hits | Q9UBB5 | AID 686964; in the data active = inhibition above about 13%
Casp6 inh: blocks human caspase-6 cleavage activity | P55212 | purified caspase-6, Z-VEID-R110 cleavage fluorescence | inhibition, % at 12.5 µM | 350,000 compounds, 0.53% hits | AID 686996;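 active = mean inhibition across replicates at least about 35%, with every replicate also reaching that limit, limit read from the data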;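 note: 0% = median of neutral control wells and 100% = no fluorescence left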
Target sequence (P55212 24-179 limits assumed): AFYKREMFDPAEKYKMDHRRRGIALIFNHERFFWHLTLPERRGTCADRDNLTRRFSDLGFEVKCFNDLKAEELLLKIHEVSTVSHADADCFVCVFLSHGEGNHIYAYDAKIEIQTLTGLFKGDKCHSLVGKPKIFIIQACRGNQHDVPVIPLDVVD
Target sequence (P55212 194-293 limits assumed): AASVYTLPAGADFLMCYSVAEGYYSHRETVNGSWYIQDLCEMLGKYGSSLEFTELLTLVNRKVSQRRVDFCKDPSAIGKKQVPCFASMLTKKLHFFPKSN
NSD2 HMT inh: inhibitors of human histone methyltransferase NSD2; O96028; inhibition, % at 12.5 µM; AID 743445; NSD2 peptide methylation, AlphaScreen, 120 min; 310,000 compounds, 0.54% hits; in the data active = inhibition above about 50%
TDP2 inh: blocks human TDP2 phosphodiesterase activity | O95551 | recombinant TDP2, T5PNP hydrolysis, p-nitrophenol absorbance 415 nm | inhibition, % at 12.8 µM | 370,000 compounds, 0.34% hits | AID 720702;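 active = inhibition above the mean of all tested compounds plus 3 SD, set per campaign, cut at about 25% in these data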;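 note: 0% = DMSO with enzyme and 100% = buffer with substrate but no TDP2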
Target sequence (O95551 whole entry, looked up): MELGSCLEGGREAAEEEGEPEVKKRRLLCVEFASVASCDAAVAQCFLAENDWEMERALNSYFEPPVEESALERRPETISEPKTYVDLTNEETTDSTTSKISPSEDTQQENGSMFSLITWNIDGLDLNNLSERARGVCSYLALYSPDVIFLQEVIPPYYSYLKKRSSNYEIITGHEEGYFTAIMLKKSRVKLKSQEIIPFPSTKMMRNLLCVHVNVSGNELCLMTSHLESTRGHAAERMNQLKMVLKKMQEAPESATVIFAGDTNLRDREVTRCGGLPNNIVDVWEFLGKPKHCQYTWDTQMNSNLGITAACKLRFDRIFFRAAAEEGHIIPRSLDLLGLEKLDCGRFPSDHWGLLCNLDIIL
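Incubation: 2 h at 37 °C; Test system: recombinant human TDP2; Quantity: enzyme 120 nM; Read-out basis: percent inhibition; Medium: 50 mM Tris-HCl pH 7.5 with Mg2+, KCl, DTT, BSA; Repeats: single replicate; Compound: 12.8 µM single point, 1% DMSO; Signal: epi absorbance; Reagent: 5 mM T5PNP chromogenic substrate; Benchmarks: no-enzyme high, DMSO-plus-enzyme low.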
LEDGF integ inh: blocks HIV-1 LEDGF/p75-dependent DNA integration; TR-FRET IN-LEDGF/p75 DNA integration, Eu/Cy5; inhibition, % at 3.7 µM; 370,000 compounds, 0.64% hits; AID 743269;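 active = inhibition above the screen-wide mean plus 3 SD, cut at about 13% in these data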;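 note: signal is the Cy5 over europium emission ratio at 671 and 618 nm; 0% = plate median of compound wells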
AlphaScreen art: interferes with AlphaScreen signal, flagging NSD2 false positives; shares compounds with NSD2 HMT inh; AlphaScreen artifact counterscreen, preloaded methylated H4 peptide; AC35, µM (titrated, usually from 10 µM), for the others: at the highest dose activity change, negative = signal loss; 1,500 compounds, 9.4% hits; call rule not given here
Numbers without * were called inactive; nt = not tested or not shown.

SMILES	UHRF1 binding	MBD2 DNA inh	Casp6 inh	NSD2 HMT inh	TDP2 inh	LEDGF integ inh	AlphaScreen art
CCN(CC)CC(C)(C)C(=O)/C=C/c1ccc(/C=C/C(=O)C(C)(C)CN(CC)CC)cc1	-0.2	-1.1	-25.3	101.1*	7.7	-9.1	-2.6%
Cc1ccc(NC(=O)CCn2c(=O)oc3ccccc32)cc1	1.9	-3.6	nt	55.1*	-9.7	-1.1	-0.8%
C[C@@H]1CN([C@@H](C)CO)C(=O)c2cccc(NS(C)(=O)=O)c2O[C@@H]1CN(C)C(=O)Nc1cccc2ccccc12	nt	nt	-1.1	nt	nt	nt	nt
Cc1noc(C)c1S(=O)(=O)Nc1ccc2c(c1)CC(=O)N([C@@H](C)CO)C[C@@H](C)[C@H](CN(C)Cc1ccc(C(F)(F)F)cc1)O2	nt	nt	-1.8	nt	nt	nt	nt
Cc1ccc(OCCCC(=O)Nc2ccccc2C(F)(F)F)cc1	1.5	3.3	nt	54.2*	-11.6	1.1	-0.4%
O=C(Nc1ccc(S(=O)(=O)Nc2ncccn2)cc1)C1CC(=O)N(c2ccc(Cl)cc2)C1 (configuration not stated)	1.2	3.2	6.4	76.5*	-8.6	-3.8	-4.8%
O=C(CC12CC3CC(CC(C3)C1)C2)N1CCOCC1	6.8	2.8	nt	13.5	1.8	1.2	nt
C[C@H]1CN([C@@H](C)CO)C(=O)c2cc(NC(=O)Nc3ccccc3)ccc2O[C@@H]1CN(C)C	nt	nt	1.5	nt	nt	nt	nt
CCCC(=O)Nc1ccc2c(c1)C(=O)N(C)C[C@H](OC)[C@H](C)CN(Cc1ccc(-c3ccccn3)cc1)[C@H](C)CO2	nt	nt	-4.7	nt	nt	nt	nt
CCCc1nc2sc3ccccc3c(=O)c2c(=O)n1Cc1ccccc1	-3.5	0.8	-2.2	61.4*	5.0	-1.0	-3.1%
O=[N+]([O-])c1ccc2c(c1)ncn2-c1ccccc1	3.5	0.2	nt	-0.6	-4.8	5.1	nt
CCN1CCCC1CNC(=O)c1ccc2c(c1)N(Cc1cccc(Cl)c1)C(=O)c1ccccc1S2(=O)=O (configuration not stated)	2.3	-1.4	-2.5	58.3*	1.2	0.8	-5.3%
CC1CN(Cc2c(O)ccc3c(=O)c(-c4ccccc4Cl)coc23)CC(C)O1 (configuration not stated)	-0.5	6.0	-0.8	60.5*	-3.0	3.4	-1.1%
O=[N+]([O-])c1ccccc1/C=N\N1CCN(c2ccccc2)CC1	2.8	1.8	-0.3	12.2	1.4	-0.8	nt
CCCCc1ccc(NC(=O)CSc2nc(=O)n(CCN(CC)CC)c3c2CCCC3)cc1	-2.2	-2.5	16.3	65.8*	-2.5	-3.1	-2.6%
Cn1cc(/C=N/NC(=O)c2cc3cc(Br)ccc3o2)c2ccccc21	1.0	4.6	4.4	21.7	-1.4	-3.2	nt
C/C=C/c1cnc2c(c1)C(=O)N([C@@H](C)CO)C[C@@H](C)[C@H](CN(C)C(=O)Nc1ccc(F)cc1)O2	nt	nt	-0.2	nt	nt	nt	nt
O=C(NNS(=O)(=O)c1ccccc1)c1ccncc1	-2.5	-0.4	nt	-1.2	-6.1	2.3	nt
COc1ccc(NC(=O)N(C)C[C@@H]2OCCCC[C@@H](C)Oc3ccc(NS(=O)(=O)c4ccc(Cl)cc4)cc3C(=O)N([C@H](C)CO)C[C@@H]2C)cc1	nt	nt	-3.9	nt	nt	nt	nt
CC(=O)N1CCc2cc(Br)cc(S(=O)(=O)NCCCN(C)Cc3ccccc3)c21	-0.4	2.4	-17.8	125.4*	4.0	1.1	0.2%
O=c1c2ccc([N+](=O)[O-])cc2sn1-c1ccccc1	nt	nt	nt	59.2*	nt	nt	-11.4%
Cn1c(N)c(C#N)c2c(c1=S)CSC(C)(C)C2	-4.2	-7.8	nt	50.7*	1.5	-0.2	-2.4%
O=C(Nc1nccs1)c1ccc2nccnc2c1	0.7	2.1	nt	125.4*	3.8	2.9	-2.3%
COCCCNC1=C(Cl)C(=O)c2ccccc2C1=O	-23.6	-21.2	17.9	67.6*	22.3	2.2	-6.1%
O=C(NC1CCCC1)c1cc(-c2ccc(Cl)cc2Cl)on1	-1.3	1.2	nt	88.6*	-3.0	1.1	-7.3%
SMILES	UHRF1 binding	MBD2 DNA inh	Casp6 inh	NSD2 HMT inh	TDP2 inh	LEDGF integ inh	AlphaScreen art
COCCN1CC(=O)N2C(c3cccc(C)c3)c3[nH]c4ccccc4c3C[C@H]2C1=O (some centres not stated)	5.6	0.2	2.6	52.0*	-16.6	1.0	-6.6%
CCN(CC)CCCN=Cc1c(-c2ccccc2)[nH]n(-c2nc3ccccc3s2)c1=O	-1.1	2.1	-33.4	75.1*	1.6	-0.7	-4.9%
CC(=O)N1C2CCCCC2S[C@H]2CCCCC21 (some centres not stated)	1.1	1.1	nt	56.7*	6.3	-2.0	1.7%
CC(C)OCCCNC1=C(Cl)C(=O)c2ccccc2C1=O	-14.2	-19.2	25.4	38.1	0.0	-1.8	nt
C/C=C/c1ccc([C@H]2[C@@H](CN(C)S(C)(=O)=O)N(C(C)=O)[C@H]2CO)cc1	nt	nt	-0.4	nt	nt	nt	nt
O=C(C[C@H]1CC[C@@H]2[C@H](COC[C@@H](O)CN2C(=O)c2ccccc2)O1)NCc1cccc(F)c1	nt	nt	-0.4	nt	nt	nt	nt
Cc1cc(C)cc(-c2nnc(SCC(=O)NCc3cccs3)o2)c1	0.1	0.8	nt	0.2	3.9	-0.2	nt
O=C(Cc1ccc(Br)cc1)Nc1ncc([N+](=O)[O-])s1	-0.1	-1.4	1.8	50.2*	3.1	-2.4	0.0%
O=C(C=Cc1ccccc1)c1cc(Br)ccc1O	-0.5	-3.7	-1.4	53.7*	-7.0	1.2	-5.3%
COc1ccc(C(=O)N(Cc2cccs2)C2CCS(=O)(=O)C2)cc1 (configuration not stated)	-1.3	3.0	-0.5	100.2*	14.9	-0.3	1.2%
CCOc1cc(NC2CS(=O)(=O)CC2O)c(OCC)cc1NC(=O)c1ccccc1 (configuration not stated)	-2.2	0.0	nt	60.5*	-0.3	0.2	-6.9%
N#Cc1c(N)sc2c1CCCCCC2	-4.5	-2.9	nt	7.3	-0.8	0.0	nt
C[C@H](CO)N1C[C@H](C)[C@@H](CN(C)Cc2ccc(C(=O)O)cc2)Oc2ncc(-c3ccccc3)cc2C1=O	nt	nt	2.3	nt	nt	nt	nt
c1ccc(-c2nc(N3CCOCC3)c3ccccc3n2)nc1	5.2	6.0	nt	63.8*	-12.4	-18.0	-6.7%
Cc1ccnc(N2CCC(C(=O)NNC(=O)c3ccccc3)CC2)n1	-2.5	-0.2	1.4	-1.6	3.7	-1.6	nt
CN(C)c1ccc(C=c2c3ccccc3n3c2c2ccccc2[n+]3C)cc1	1.7	1.4	-26.2	nt	1.9	-12.1	nt
NC1=CC(=O)C(=O)c2ccccc21	-14.5	-20.3	40.9*	100.3*	15.2	9.2	-0.7%

Bioassay records as filed in PubChem BioAssay.
